According to the array DNA melting data of Ke et al. (doi:10.1101/2024.01.08.574731):

Legend:
[1] = melting temperature; fluorescence melt of hairpins on a sequencing array, two-state fit, raised by 9.35 °C to match UV melts; settings: sodium 0.088 M
Procedure, shortened: (§1)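 On a sequenced MiSeq flow cell, library hairpins with annealed Cy3 and quencher oligos were imaged for Cy3 fluorescence in 2.5 °C steps up to 60 °C, in 50 mM Na-HEPES pH 8.0, 25 mM NaCl. Normalisation used pre-quench Cy3 and control constructs. Bootstrapped two-state fits gave melting temperature and folding enthalpy, combined by inverse variance across four replicates and with fitted temperatures raised by 9.35 °C to match UV melts.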

[2] = folding enthalpy; higher = less favourable; fluorescence melt of hairpins on a sequencing array, two-state fit; settings: sodium 0.088 M
Procedure, shortened: as §1

Row | Sequence | Tm [1] [°C] | folding enthalpy [2] [kcal/mol]
1 | GTGTCTTCGAAAGAACAC (((..(((....)))))) | 32.9 | -17.2
2 | GGGGACGAAAGTCAGCCC ((((((....)))..))) | 49.5 | -15.4
3 | GAAGCGAAAGCTTC (((((....))))) | 68.1 | -25.7
4 | GCTTAGCGAAAGCTCTGC ((..(((....)))..)) | 37.8 | -16.4
5 | GTCAGCCCGAAAGGGGAC (((..(((....)))))) | 42.4 | -13.7
6 | GATCGAGAATCGATC ((((((...)))))) | 59.5 | -39.8
7 | GCGCAGCGAAAGCGTCGC (((..((....))..))) | 58.9 | -13.3
8 | GGTTGCGAAAGCAGTACC ((((((....)))..))) | 43.3 | -16.9
9 | GTCGGCGAAAGCCTGGAC ((((((....)))..))) | 45 | -15.2
10 | GGGTCAGGAAACTGGCCC (((.(((....))).))) | 60.4 | -41.8
11 | GGATACGAAAGTAGTTCC ((((((....)))..))) | 25 | -9.9
12 | GATAGGAAACTATC (((((....))))) | 40.2 | -15.4
13 | GATCATTTAAATGATC ((((((....)))))) | 48.4 | -46.3
14 | GATCGAATGCTCGATC ((((((....)))))) | 49.9 | -49.6
15 | GGCGCCGAAAGGCTTGCC ((((((....)))..))) | 53.4 | -19.9
16 | ATTCTGAAAAGAAT (((((....))))) | 32.2 | -12.6
17 | GCATCCGGAAACGAATGC ((((.((....)).)))) | 45.5 | -44.1
18 | GCGGGACGCCGC ((((....)))) | 66.2 | -13.9
19 | GCAACCGCGAAAGCGTGC (((..(((....)))))) | 44.7 | -14.3

Row | Sequence | Tm [1] [°C] | folding enthalpy [2] [kcal/mol]
20 | GATACCGGAAACGGCATC (((.(((....))).))) | 43.8 | -25
21 | GTGTCACGAAAGTGTCAC (((.(((....))).))) | 53.5 | -40.4
22 | GCTAACGGAAACGTCAGC (((.(((....))).))) | 42.1 | -26.6
23 | GCCCGGCGAAAGCAGAGC ((.(.((....)).).)) | 47.4 | -14.4
24 | GAGGTAGGAAACTACTTC ((.((((....)))).)) | 32.5 | -30.1
25 | GTTTCCGGAAACGGAGAC ((.((((....)))).)) | 47.6 | -20.2
26 | GGTGGTGGAAACGCTACC (((.(.(....).).))) | 40.4 | -28.1
27 | GTAGCCGGAAACGGTTAC (((.(((....))).))) | 51.3 | -37.7
28 | GCTGACGAAAGTCTAAGC ((((((....)))..))) | 47.1 | -19.1
29 | GATCACGGCTGTGATC ((((((....)))))) | 62.3 | -44.5
30 | GCTCAAGCGAAAGCTAGC (((..(((....)))))) | 40.6 | -14.1
31 | GAAGTAGGAAACCACTTC (((((.(....).))))) | 34.8 | -24.7
32 | GGTTTCGGAAACGAAGCC ((.((((....)))).)) | 51.4 | -28.2
33 | GTGAATGGAAACGTTCAC (((((.(....).))))) | 47.1 | -39.7
34 | GAGCTAGGAAACTAGTTC ((.((((....)))).)) | 37.2 | -26.8
35 | GATCCATTGTTGGATC ((((((....)))))) | 52.2 | -44.2
36 | GTTGTGAAAACAAC (((((....))))) | 50.5 | -29.6
37 | GCCTTATCGAAAGATGGC (((..(((....)))))) | 42.6 | -28.7
38 | GATCTTCATCAAGATC ((((((....)))))) | 40.3 | -29.9
